Experimental data from ChEMBL document CHEMBL3244290, “N-Alkyl derivatives of (+/-)-alpha-methyldopamine” (J Med Chem, 1979).
The source made the active and inactive calls. The rule behind the calls is not given here.

What was measured:
[1] = test system: Rattus norvegicus; experiment: Induction of rotation in rat with unilateral denervation of caudate nucleus at 0.25 mg/kg, sc; type: functional, organism-based; parameters: dose 0.25 mg/kg
Summary of the method: (§1)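 Rats given a unilateral 6-hydroxydopamine injection into the substantia nigra. Compounds dosed subcutaneously and the rotations they induced were counted. Apomorphine served as the reference.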

[2] = test system: Columbidae; experiment: Inhibition of apomorphine-induced pecking in pigeon at 3 umol/kg; type: functional
Summary of the method: (§2)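 Pigeons. Compounds given intramuscularly at up to 4 mg/kg to test induction of pecking. Antagonism of pecking induced by apomorphine (1.62 μM/kg) was also tested, and ED50 values were estimated.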

[3] = test system: Rattus norvegicus; experiment: Induction of rotation in rat with unilateral denervation of caudate nucleus at 1 mg/kg, sc; type: functional, organism-based; parameters: dose 1 mg/kg; summary of the method: as §1
[4] = species: Felis catus; experiment: Inhibition of field stimulation-induced positive ionotrophic response in cat atria; type: functional; settings: Cardiac atrium
[5] = test system: Canis familiaris; experiment: Inhibition of apomorphine-induced emesis in dog at 2 mg/kg, sc; type: functional, organism-based; parameters: dose 2 mg/kg; settings: Canis lupus familiaris
Summary of the method: (§3)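 Unanaesthetised dogs. For emesis, compound given sc and dogs watched 45 min for an emetic response. For antagonism, compound given sc and apomorphine 100 μg/kg 15 min later.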

[6] = species: Rattus norvegicus; experiment: Toxicity in Sprague-Dawley rat assessed as sniffing at 50 ug injection into nucleus accumbens; type: organism-based; settings: in vivo, other
Summary of the method: (§4)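 Male Sprague-Dawley rats (250 ± 25 g) with stereotaxic guide cannulae aimed at the nucleus accumbens. Tested 10–14 days after surgery with a bilateral 1 μL infusion over 60 s; each rat used once and placement checked histologically. Locomotion counted by photocell cage. Stereotypy scored, where 3–4 = biting, gnawing or licking. Pretreatments given ip: α-methyl-p-tyrosine 250 mg/kg 6 h before, or haloperidol 0.1, propranolol 5 or aceperone 2.5 mg/kg 30 min before.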

[7] = species: Felis catus; experiment: Inhibition of field stimulation-induced positive chronotrophic response in cat atria; type: functional; settings: Cardiac atrium
[8] = test system: Mus musculus; experiment: Toxicity in albino B.K.W mouse assessed as climbing behaviour at 20 to 80 mg/kg, sc; type: organism-based; parameters: dose 20-80 mg/kg, route subcutaneous; settings: in vivo
Summary of the method: (§5)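 Mice dosed subcutaneously at 20, 40 and 80 mg/kg in 1 mL/kg, doses as free base. Climbing scored as all four paws on the wire, giving a climbing index (% time over 30 min after the first climb) and the maximum time of a single climb. Circling was tested in mice with a unilateral caudate-putamen electrolesion, pre-selected for circling of 7 or more revolutions/2 min in response to apomorphine. Stereotypy was also recorded.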

[9] = test system: Mus musculus; experiment: Toxicity in albino B.K.W mouse assessed as stereotyped behaviour at 20 to 80 mg/kg, sc; type: organism-based; parameters: dose 20-80 mg/kg, route subcutaneous; settings: in vivo; summary of the method: as §5
[10] = test system: Canis familiaris; experiment: Toxicity in dog assessed as emesis at 2 mg/kg, sc; type: organism-based, Canis lupus familiaris; parameters: dose 2 mg/kg, route subcutaneous; settings: in vivo; summary of the method: as §3
[11] = species: Rattus norvegicus; experiment: Toxicity in Sprague-Dawley rat assessed as locomotor hyperactivity treated bilateral injection into nucleus accumbens at 50 ug; type: organism-based; settings: in vivo, other; summary of the method: as §4
[12] = species: Canis lupus familiaris; experiment: Inhibition of electric stimulated dog right cardioaccelerator nerve; type: functional
Summary of the method: (§6)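 Dog cardioaccelerator nerve preparation under barbital (200 mg/kg) anaesthesia. Compounds given intravenously up to 1.0 mg/kg. Positive chronotropic responses read by cardiometer, with blood pressure taken from the right femoral artery.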

[13] = test system: Mus musculus; experiment: Toxicity in albino B.K.W mouse assessed as circling behaviour at 20 to 80 mg/kg, sc; type: organism-based; parameters: dose 20-80 mg/kg, route subcutaneous; settings: in vivo; summary of the method: as §5
[14] = Toxicity in pigeon assessed as pecking; settings: columbidae; summary of the method: as §2
[15] = test system: Columbidae; experiment: Inhibition of apomorphine-induced pecking in pigeon; type: functional; summary of the method: as §2
[16] = test system: Canis familiaris; experiment: Increase in blood pressure in dog at 0.5 mg/kg, iv by cardiotachometer; type: functional, Canis lupus familiaris
Summary of the method: (§7)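 Anaesthetised dog (barbital 200 mg/kg). Compounds given intravenously, highest dose tested 1.0 mg/kg. Blood pressure recorded from the right femoral artery and heart rate by cardiometer. Resting heart rate, blood pressure and positive chronotropic responses were assessed after dosing. Doses calculated as free base.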

[17] = species: Rattus norvegicus; experiment: Toxicity in Sprague-Dawley rat assessed as licking up to 50 ug injection into nucleus accumbens; type: organism-based; settings: in vivo, other; summary of the method: as §4
[18] = test system: Mus musculus; experiment: Toxicity in albino B.K.W mouse assessed as stereotyped head and limb movement at 40 to 80 mg/kg, sc; type: organism-based; parameters: dose 40-80 mg/kg, route subcutaneous; settings: in vivo; summary of the method: as §5
[19] = species: Rattus norvegicus; experiment: Toxicity in Sprague-Dawley rat assessed as gnawing up to 50 ug injection into nucleus accumbens; type: organism-based; settings: in vivo, other; summary of the method: as §4
[20] = species: Rattus norvegicus; experiment: Toxicity in Sprague-Dawley rat assessed as biting up to 50 ug injection into nucleus accumbens; type: organism-based; settings: in vivo, other; summary of the method: as §4
[21] = test system: Canis familiaris; experiment: Increase in resting heart rate in dog at 0.5 mg/kg, iv by cardiotachometer; type: functional, organism-based; parameters: dose 0.5 mg/kg; settings: Canis lupus familiaris; summary of the method: as §7
[22] = test system: Rattus norvegicus; experiment: Induction of rotation in rat with unilateral denervation of caudate nucleus at 4 mg/kg, sc; type: functional, organism-based; parameters: dose 4 mg/kg; summary of the method: as §1
[23] = test system: Canis familiaris; experiment: Increase in heart rate in dog at 1 mg/kg, iv by cardiotachometer; type: functional, organism-based; parameters: dose 1 mg/kg; settings: Canis lupus familiaris; summary of the method: as §7
[24] = species: Rattus norvegicus; experiment: Toxicity in Sprague-Dawley rat assessed as sniffing at 12.5 to 50 ug injection into nucleus accumbens; type: organism-based; settings: in vivo, other; summary of the method: as §4
[25] = test system: Canis familiaris; experiment: Increase in ionotrophic response in iv dosed dog following field stimulation assessed as minimum effective dose by cardiotachometer; type: functional, Canis lupus familiaris; parameters: unit not given here; summary of the method: as §6
[26] = test system: Canis familiaris; experiment: Increase in ionotrophic response in dog following field stimulation at 1 mg/kg, iv by cardiotachometer; type: functional, organism-based; parameters: dose 1 mg/kg; settings: Canis lupus familiaris; summary of the method: as §6
[27] = species: Rattus norvegicus; experiment: Toxicity in Sprague-Dawley rat assessed as hyperactivity treated intra-accumbens injection pretreated with haloperiodol; type: organism-based; settings: in vivo, other; summary of the method: as §4
[28] = test system: Canis familiaris; experiment: Increase in blood pressure in dog at 30 ug/kg, iv by cardiotachometer; type: functional, Canis lupus familiaris; summary of the method: as §7
[29] = species: Rattus norvegicus; experiment: Toxicity in Sprague-Dawley rat assessed as hyperactivity treated intra-accumbens injection pretreated with propranolol; type: organism-based; settings: in vivo, other; summary of the method: as §4
[30] = species: Rattus norvegicus; experiment: Toxicity in Sprague-Dawley rat assessed as hyperactivity treated intra-accumbens injection pretreated with aceperone; type: organism-based; settings: in vivo, other; summary of the method: as §4
[31] = test system: Canis familiaris; experiment: Increase in resting heart rate in dog at […], iv by cardiotachometer; type: functional, organism-based; settings: Canis lupus familiaris; summary of the method: as §7
[32] = species: Rattus norvegicus; experiment: Toxicity in Sprague-Dawley rat assessed as hyperactivity treated intra-accumbens injection pretreated with alpha-methyl-p-tyrosine; type: organism-based; settings: in vivo, other; summary of the method: as §4
[33] = test system: Canis familiaris; experiment: Increase in heart rate in dog assessed as beats at 30 ug/kg, iv by cardiotachometer; type: functional, Canis lupus familiaris; summary of the method: as §7
[34] = species: Rattus norvegicus; experiment: Toxicity in Sprague-Dawley rat assessed as hyperactivity treated bilateral injection into nucleus accumbens; type: organism-based; settings: in vivo, other; summary of the method: as §4
[35] = species: Rattus norvegicus; experiment: Toxicity in Sprague-Dawley rat assessed as hyperactivity treated intra-accumbens injection; type: organism-based; settings: in vivo, other; summary of the method: as §4
[36] = test system: Canis familiaris; experiment: Increase in blood pressure in dog at 50 ug/kg, iv by cardiotachometer; type: functional, Canis lupus familiaris; summary of the method: as §7
[37] = test system: Canis familiaris; experiment: Increase in heart rate in dog assessed as beats at 50 ug/kg, iv by cardiotachometer; type: functional, Canis lupus familiaris; summary of the method: as §7
[38] = species: Rattus norvegicus; experiment: Toxicity in Sprague-Dawley rat assessed as hyperactivity treated bilateral injection into nucleus accumbens at > 6.25 ug; type: organism-based; settings: in vivo, other; summary of the method: as §4

Row | SMILES | inhibition [4] | Activity [5] | inhibition [7] | Activity [8] | Activity [9] | Activity [10] | Activity [11] | inhibition [12] | Activity [13] | Activity [14] | Activity [17] | Activity [19] | Activity [20] | Activity [22] | Activity [31] | other results
1 | CN1CCc2cccc3c2[C@H]1Cc1ccc(O)c(O)c1-3 |  |  |  |  |  |  |  |  |  |  |  |  |  |  |  | Activity [1]: Active
2 | COc1cc(CC(C)N)c(OC)cc1C (configuration not stated) |  |  |  |  |  |  |  |  |  |  |  |  |  |  |  | inhibition [2]: Active
3 | C[C@H](N)Cc1ccccc1 |  |  |  |  |  |  |  |  |  |  |  |  |  |  |  | Activity [3]: Active
4 | Br.CCNC(C)Cc1ccc(O)c(O)c1 (racemic) | inactive | inactive | inactive | Non-toxic | Non-toxic | Non-toxic | Toxic | inactive | Non-toxic | Non-toxic |  |  |  |  |  | Activity [6]: Toxic
5 | Br.CCN(CC)C(C)Cc1ccc(O)c(O)c1 (racemic) | inactive | inactive | inactive | Non-toxic | Non-toxic | Non-toxic | Toxic | inactive | Non-toxic | Non-toxic | Non-toxic | Non-toxic | Non-toxic |  |  | inhibition [15]: Active; Activity [16]: <=10 mmHg; Activity [18]: Toxic; Activity [21]: inactive
6 | Br.CCCN(CCC)C(C)Cc1ccc(O)c(O)c1 (racemic) | inactive | inactive | inactive | Non-toxic | Non-toxic | Non-toxic | Toxic | inactive | Non-toxic | Non-toxic |  |  |  | inactive |  | Activity [16]: <=10 mmHg; Activity [23]: Active; Activity [24]: Toxic; MED [25]: 20; Activity [26]: Active; Activity [21]: inactive
7 | Br.CCCNC(C)Cc1ccc(O)c(O)c1 (racemic) | inactive | inactive | inactive | Non-toxic | Non-toxic | Non-toxic |  | inactive | Non-toxic | Non-toxic | Toxic | Toxic | Toxic | inactive | Active | Activity [27]: Non-toxic; Activity [28]: 35%; Activity [29]: Toxic; Activity [30]: Toxic; Activity [32]: Non-toxic; Activity [33]: 35 bpm; Activity [34]: Toxic; Activity [35]: Toxic
8 | Br.CC(Cc1ccc(O)c(O)c1)N(C)C (racemic) | inactive | inactive | inactive | Non-toxic | Non-toxic | Non-toxic | Non-toxic | inactive | Non-toxic | Non-toxic | Non-toxic | Non-toxic | Non-toxic |  | Active | Activity [36]: 80%; Activity [37]: 50 bpm
9 | Br.CC(N)Cc1ccc(O)c(O)c1 (racemic) | inactive | inactive | inactive | Non-toxic | Non-toxic | Non-toxic |  | inactive | Non-toxic | Non-toxic |  |  |  | inactive | Active | inhibition [15]: Active; Activity [38]: Toxic; Activity [27]: Non-toxic; Activity [29]: Toxic; Activity [36]: 80%; Activity [24]: Toxic; Activity [30]: Toxic; Activity [37]: 50 bpm; Activity [32]: Non-toxic; Activity [35]: Toxic
